In general, MIC refers to the smallest concentration in the dilution series that meets the test's criterion for growth inhibition. Read a high MIC as a less susceptible organism.

Assay type in all cases: functional
One experiment relates to Pseudomonas aeruginosa. Put plainly: Antibacterial activity against Pseudomonas aeruginosa strain 27853. Summed up: (§1)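 Broth microdilution MIC run to NCCLS standards: serial 2-fold dilutions in cation-adjusted Mueller–Hinton broth, inoculum ~5 × 10^5 CFU/mL, incubated 35 °C for 18–24 h. Trays were read by eye, and the MIC was taken as the lowest concentration giving complete growth inhibition (no visible turbidity).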

For experiment [1], the system named is Staphylococcus aureus. Kind of experiment: Antibacterial activity against Staphylococcus aureus strain St au 29213. A digest of the protocol:
as §1

The test system of the next experiment is Escherichia coli. Kind of experiment: Antibacterial activity against Escherichia coli strain 25922. Summed up: as §1
Another experiment deals with Enterococcus faecalis. Put plainly: Antibacterial activity against Enterococcus faecalis strain 29212. Summed up:
as §1

The subject of experiment [2] is Staphylococcus aureus. Kind of experiment: Antibacterial activity against Staphylococcus aureus strain St au 33591 MRSA. Summed up: as §1

Molecules are shown by their SMILES. In brackets after ≈: the same amount, converted by molar mass.

Take `C[C@@H]1C[C@H](N)CN1c1cc2c(cc1F)c(=O)c(C(=O)O)cn2-c1ccc(O)cc1`: the MIC stood at 50 µg/mL (≈ 126 µM) in the experiment with Pseudomonas aeruginosa; 0.78 µg/mL (≈ 1.96 µM) against Staphylococcus aureus [1]; 3.13 µg/mL (≈ 7.88 µM) in the experiment with Escherichia coli; 12.5 µg/mL (≈ 31.5 µM) against Enterococcus faecalis; 0.78 µg/mL (≈ 1.96 µM) against Staphylococcus aureus [2].
In the case of `COc1c(N2C[C@@H](C)[C@@H](C)C2)c(F)cc2c(=O)c(C(=O)O)cn(-c3ccc(O)cc3)c12`, the minimum inhibitory concentration (MIC) was 3.13 µg/mL (≈ 7.34 µM) in the experiment with Pseudomonas aeruginosa; 0.78 µg/mL (≈ 1.83 µM) against Staphylococcus aureus [1]; 0.78 µg/mL (≈ 1.83 µM) with Escherichia coli; 6.25 µg/mL (≈ 14.7 µM) against Enterococcus faecalis; 0.78 µg/mL (≈ 1.83 µM) in the experiment with Staphylococcus aureus [2].
As for `CN1CCCC2CN(c3cc4c(cc3F)c(=O)c(C(=O)O)cn4-c3ccc(O)cc3)CC21` (stereo not given), the minimum inhibitory concentration (MIC) in the experiment on Pseudomonas aeruginosa amounted to 6.25 µg/mL (≈ 14.3 µM); against Staphylococcus aureus [1], 0.2 µg/mL (≈ 0.457 µM); in the experiment on Escherichia coli, 0.2 µg/mL (≈ 0.457 µM); against Enterococcus faecalis, 3.13 µg/mL (≈ 7.15 µM); with Staphylococcus aureus [2], 0.4 µg/mL (≈ 0.914 µM).
With `C[C@H]1CN(c2cc3c(cc2F)c(=O)c(C(=O)O)cn3-c2ccc(O)cc2)C[C@H]1N`, the MIC in the experiment on Pseudomonas aeruginosa was determined as 1.56 µg/mL (≈ 3.93 µM); against Staphylococcus aureus [1], 0.2 µg/mL (≈ 0.503 µM); in the experiment with Escherichia coli, 0.2 µg/mL (≈ 0.503 µM); with Enterococcus faecalis, 1.56 µg/mL (≈ 3.93 µM); with Staphylococcus aureus [2] it was 0.2 µg/mL (≈ 0.503 µM).
On to `N[C@@H]1[C@H]2CN(c3nc4c(cc3F)c(=O)c(C(=O)O)cn4-c3ccc(O)cc3)C[C@@H]12`, for which the minimal inhibitory concentration (MIC) in the experiment on Pseudomonas aeruginosa turned out to be 0.78 µg/mL (≈ 1.97 µM); against Staphylococcus aureus [1] it was 0.2 µg/mL (≈ 0.505 µM); in the experiment on Escherichia coli, 0.1 µg/mL (≈ 0.252 µM); in the experiment with Enterococcus faecalis, 0.78 µg/mL (≈ 1.97 µM); against Staphylococcus aureus [2] it was 0.2 µg/mL (≈ 0.505 µM).
As to `C[C@@H]1CN(c2cc3c(cc2F)c(=O)c(C(=O)O)cn3-c2ccc(O)cc2)C[C@H](C)N1`, the MIC against Pseudomonas aeruginosa was 3.13 µg/mL (≈ 7.61 µM); with Staphylococcus aureus [1], 0.2 µg/mL (≈ 0.486 µM); in the experiment with Escherichia coli it was 0.1 µg/mL (≈ 0.243 µM); against Enterococcus faecalis, 3.13 µg/mL (≈ 7.61 µM); in the experiment on Staphylococcus aureus [2], 0.4 µg/mL (≈ 0.972 µM).
Regarding `N[C@@H]1[C@H]2CN(c3cc4c(cc3F)c(=O)c(C(=O)O)cn4-c3ccc(O)cc3)C[C@@H]12`, the minimal inhibitory concentration (MIC) in the experiment on Pseudomonas aeruginosa is 3.13 µg/mL (≈ 7.92 µM); in the experiment with Staphylococcus aureus [1] it was 0.1 µg/mL (≈ 0.253 µM); against Escherichia coli it was 0.2 µg/mL (≈ 0.506 µM); against Enterococcus faecalis it was 1.56 µg/mL (≈ 3.95 µM); against Staphylococcus aureus [2] it was 0.1 µg/mL (≈ 0.253 µM).
Turning to `COc1c(N2CC3CCCN(C)C3C2)c(F)cc2c(=O)c(C(=O)O)cn(-c3ccc(O)cc3)c12` (stereo not given), the minimum inhibitory concentration (MIC) with Pseudomonas aeruginosa turned out to be 6.25 µg/mL (≈ 13.4 µM); in the experiment with Staphylococcus aureus [1], 0.78 µg/mL (≈ 1.67 µM); against Escherichia coli, 0.4 µg/mL (≈ 0.856 µM); in the experiment with Enterococcus faecalis it was 12.5 µg/mL (≈ 26.7 µM); against Staphylococcus aureus [2] it was 1.56 µg/mL (≈ 3.34 µM).
For `C[C@H](N)[C@H]1CCN(c2cc3c(cc2F)c(=O)c(C(=O)O)cn3-c2ccc(O)cc2)C1`, in that order: 25 µg/mL (≈ 60.8 µM), 0.4 µg/mL (≈ 0.972 µM), 1.56 µg/mL (≈ 3.79 µM), 3.13 µg/mL (≈ 7.61 µM) and 0.78 µg/mL (≈ 1.9 µM).
For `N[C@H]1CN(c2cc3c(cc2F)c(=O)c(C(=O)O)cn3-c2ccc(O)cc2)CC12CC2`, in that order: 6.25 µg/mL (≈ 15.3 µM), 0.4 µg/mL (≈ 0.977 µM), 0.78 µg/mL (≈ 1.91 µM), 6.25 µg/mL (≈ 15.3 µM) and 0.78 µg/mL (≈ 1.91 µM).
For `C[C@H](N)[C@@H]1CCN(c2cc3c(cc2F)c(=O)c(C(=O)O)cn3-c2ccc(O)cc2)C1`, in that order: 25 µg/mL (≈ 60.8 µM), 0.4 µg/mL (≈ 0.972 µM), 1.56 µg/mL (≈ 3.79 µM), 6.25 µg/mL (≈ 15.2 µM) and 0.4 µg/mL (≈ 0.972 µM).
`COc1c(N2C[C@@H](N)C3(CC3)C2)c(F)cc2c(=O)c(C(=O)O)cn(-c3ccc(O)cc3)c12`: the minimal inhibitory concentration (MIC) in the experiment with Pseudomonas aeruginosa was found to be 3.13 µg/mL (≈ 7.12 µM); against Staphylococcus aureus [1] it was 0.78 µg/mL (≈ 1.77 µM); in the experiment on Escherichia coli, 0.4 µg/mL (≈ 0.91 µM); in the experiment on Enterococcus faecalis it was 6.25 µg/mL (≈ 14.2 µM); in the experiment on Staphylococcus aureus [2], 0.78 µg/mL (≈ 1.77 µM).
Regarding `C[C@@H](N)[C@H]1CCN(c2cc3c(cc2F)c(=O)c(C(=O)O)cn3-c2ccc(O)cc2)C1`, the MIC against Pseudomonas aeruginosa was 50 µg/mL (≈ 122 µM); in the experiment with Staphylococcus aureus [1], 1.56 µg/mL (≈ 3.79 µM); with Escherichia coli, 3.13 µg/mL (≈ 7.61 µM); in the experiment with Enterococcus faecalis, 25 µg/mL (≈ 60.8 µM); with Staphylococcus aureus [2], 1.56 µg/mL (≈ 3.79 µM).
Regarding `COc1c(N2C[C@@H](C)N[C@@H](C)C2)c(F)cc2c(=O)c(C(=O)O)cn(-c3ccc(O)cc3)c12`, the MIC turned out to be 50 µg/mL (≈ 113 µM) in the experiment on Pseudomonas aeruginosa; 3.13 µg/mL (≈ 7.09 µM) against Staphylococcus aureus [1]; 1.56 µg/mL (≈ 3.53 µM) against Escherichia coli; 50 µg/mL (≈ 113 µM) in the experiment with Enterococcus faecalis; 6.25 µg/mL (≈ 14.2 µM) in the experiment on Staphylococcus aureus [2].
Consider `NCC1CCN(c2cc3c(cc2F)c(=O)c(C(=O)O)cn3-c2ccc(O)cc2)C1` (stereo not given), for which the MIC came out at 25 µg/mL (≈ 62.9 µM) against Pseudomonas aeruginosa; 0.4 µg/mL (≈ 1.01 µM) in the experiment on Staphylococcus aureus [1]; 1.56 µg/mL (≈ 3.93 µM) in the experiment on Escherichia coli; 6.25 µg/mL (≈ 15.7 µM) with Enterococcus faecalis; 0.78 µg/mL (≈ 1.96 µM) against Staphylococcus aureus [2].
With `O=C(O)c1cn(-c2ccc(O)cc2)c2cc(N3CC4CCCNC4C3)c(F)cc2c1=O` (stereo not given), the MIC against Pseudomonas aeruginosa stood at 6.25 µg/mL (≈ 14.8 µM); in the experiment on Staphylococcus aureus [1], 0.4 µg/mL (≈ 0.945 µM); in the experiment on Escherichia coli, 1.56 µg/mL (≈ 3.68 µM); in the experiment on Enterococcus faecalis, 3.13 µg/mL (≈ 7.39 µM); against Staphylococcus aureus [2], 0.4 µg/mL (≈ 0.945 µM).
In the case of `CC1CNCCN1c1nc2c(cc1F)c(=O)c(C(=O)O)cn2-c1ccc(O)cc1` (stereo not given), the minimum inhibitory concentration (MIC) in the experiment on Pseudomonas aeruginosa was found to be 6.25 µg/mL (≈ 15.7 µM); in the experiment with Staphylococcus aureus [1], 0.78 µg/mL (≈ 1.96 µM); against Escherichia coli it was 0.78 µg/mL (≈ 1.96 µM); with Enterococcus faecalis, 6.25 µg/mL (≈ 15.7 µM); in the experiment with Staphylococcus aureus [2], 0.78 µg/mL (≈ 1.96 µM).
On to `NC1CCN(c2nc3c(cc2F)c(=O)c(C(=O)O)cn3-c2ccc(O)cc2)C1` (stereo not given), for which the MIC was 1.56 µg/mL (≈ 4.06 µM) in the experiment with Pseudomonas aeruginosa; 0.78 µg/mL (≈ 2.03 µM) in the experiment with Staphylococcus aureus [1]; 1.56 µg/mL (≈ 4.06 µM) with Escherichia coli; above 50 µg/mL in the experiment on Enterococcus faecalis; 0.78 µg/mL (≈ 2.03 µM) in the experiment with Staphylococcus aureus [2].

(Values after ChEMBL document CHEMBL1138748, “A prodrug approach toward the development of water soluble fluoroquinolones and structure--activity relationships of quinoline-3-carboxylic acids” (2004).)
